Key:
Details in all cases: read-out: Activity
[1] = Cytotoxicity against human U87MG cells assessed as cell viability at 500 uM after 72 hrs by neutral red uptake-based assay relative to control; design: species or system U-87MG ATCC
How it was run: (§1)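 Cells kept in DMEM with 10% heat-inactivated FBS, 1% penicillin-streptomycin and 0.1% fungizone at 37 °C, 5% CO₂. U-87 MG seeded at 2 x 10^3 cells/well, RAW 264.7 at 5 x 10^2, adhered 24 h, then exposed 72 h. MTT: 1 mg/mL for 3 h, formazan in DMSO, A595. NRU: 25 μg/mL dye, 3 h, ethanol:acetic acid:water desorb. Untreated wells = 100%; three to five independent experiments in triplicate.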

[2] = Cytotoxicity against human U87MG cells assessed as cell viability at 500 uM after 72 hrs by MTT assay relative to control; assay type: cell-based, U-87MG ATCC; how it was run: as §1
[3] = Cytotoxicity against human HaCaT cells assessed as cell viability at 100 uM after 72 hrs by MTT assay relative to control; assay type: cell-based
How it was run: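 Cells grown in DMEM with 10% FBS at 37 °C, 5% CO₂; seeded 2 x 10³ cells/well, adhered 24 h, then exposed 72 h. MTT: 1 mg/mL for 3 h, formazan in DMSO, absorbance 595 nm. NRU: neutral red 25 µg/mL in serum-free medium for 3 h, desorbed in ethanol:acetic acid:water. Viability as % of untreated control; mean ± SEM of three to five independent experiments in triplicate.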

SMILES: O=c1[nH]c(CNC(CO)CO)c(I)c(=O)[nH]1
- viability at 72 h, 500 µM [1]: 93%
- viability at 72 h, 500 µM [2]: 89%
- viability at 72 h, 100 µM [3]: 98%

From ChEMBL document CHEMBL4422632, “Design of Novel Inhibitors of Human Thymidine Phosphorylase: Synthesis, Enzyme Inhibition, in Vitro Toxicity, and Impact on Human Glioblastoma Cancer” (J Med Chem, 2019)
